Reference: ChEMBL document CHEMBL1155577, “New annonaceous acetogenins from the roots of Uvaria calamistrata” (J Nat Prod, 2000)
≈ marks a conversion by molar mass, not a printed value.

Experiments:
Format in all cases: functional, cell-based
[1] = Cytotoxicity against HCT cells by MTT assay; conditions: Homo sapiens
Procedure, shortened: (§1)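 5-day MTT test on human tumor cells (KB epidermoid, HCT-8 ileocecal carcinoma, A2780 epithelial); cell-generated MTT-formazan solubilized in dimethyl sulfoxide and read as a measure of cell growth.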

KB = assay: Cytotoxicity against human KB cells by MTT assay; procedure, shortened: as §1
A2780 = assay: Cytotoxicity against human A2780 cells by MTT assay; procedure, shortened: as §1

CCCCCCCCCC[C@@H](O)[C@H]1CC[C@H]([C@H](O)CCCCCC(O)CCCCCCCCCCC2=C[C@H](C)OC2=O)O1 (some centres not stated) [CALAMISTRIN C]
IC50 [1]: 0.00473 µg/mL (≈ 0.00777 µM) | IC50 (KB): 0.0605 µg/mL (≈ 0.0994 µM) | IC50 (A2780): 0.00315 µg/mL (≈ 0.00517 µM)

CCCCCCCC[C@H](O)[C@H]1CC[C@H]([C@H]2CC[C@H]([C@H](O)CCCCCCCCCCCC(O)CCC3=C[C@H](C)OC3=O)O2)O1 (some centres not stated) [CALAMISTRIN F]
IC50 [1]: 0.00227 µg/mL (≈ 0.00364 µM) | IC50 (KB): 0.051 µg/mL (≈ 0.0819 µM) | IC50 (A2780): 0.0366 µg/mL (≈ 0.0588 µM)

CCCCCCCC[C@@H](O)[C@H]1CC[C@H]([C@H]2CC[C@H]([C@H](O)CCCCCCCCCCC[C@@H](O)CCC3=C[C@H](C)OC3=O)O2)O1 [CALAMISTRIN G]
IC50 [1]: 0.00331 µg/mL (≈ 0.00531 µM) | IC50 (KB): 0.02 µg/mL (≈ 0.0321 µM) | IC50 (A2780): 0.00197 µg/mL (≈ 0.00316 µM)

CCCCCCCCCC[C@H](O)[C@H]1CC[C@H]([C@H](O)CCCCCC(O)CCCCCCCCCCC2=C[C@H](C)OC2=O)O1 (some centres not stated) [CALAMISTRIN D]
IC50 [1]: 0.0732 µg/mL (≈ 0.12 µM) | IC50 (KB): 0.0273 µg/mL (≈ 0.0448 µM) | IC50 (A2780): 0.431 µg/mL (≈ 0.708 µM)
